Screens (PubChem)
In the library only some 1.2% were active in any assay of this set; here they are far more common.
proCasp7 act – procaspase-7 activators, primary screen, counter-screen for procaspase-3 activator project, biochemical, absorbance, HTS, human | Caspase-7 (Homo sapiens), P55210 | recombinant procaspase-7, Ac-DEVD-pNA absorbance 405 nm; D23A/D198A/D206A triple mutant, cannot self-cleave; scale: DMSO 0, 5 µM enzyme 100 | activation, % at 8.5 µM | hit rate 0.093% among 330,000;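 active means percent activation above the screen-wide mean plus 3 SD, cut at about 25% in these data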
Target sequence (P55210 whole entry D23A/D198A/D206A): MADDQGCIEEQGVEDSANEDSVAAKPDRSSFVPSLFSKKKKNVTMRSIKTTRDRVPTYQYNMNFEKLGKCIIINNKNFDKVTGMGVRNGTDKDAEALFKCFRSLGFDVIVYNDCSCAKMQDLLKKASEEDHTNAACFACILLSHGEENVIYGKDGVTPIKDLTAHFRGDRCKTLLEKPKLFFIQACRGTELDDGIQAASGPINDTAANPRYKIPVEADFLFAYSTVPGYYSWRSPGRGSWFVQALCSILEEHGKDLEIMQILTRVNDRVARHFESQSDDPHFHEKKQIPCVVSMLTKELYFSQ
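buffer or medium = Zinc-free HEPES/NaCl buffer, pH 7.4 | material = Procaspase-7 triple mutant (PC-7 D3A) | input = 2 µM procaspase-7 mutant as dispensed | signal = Epi-absorbance of released pNA at 405 nm, two timepoints | timing = 1 h preincubation, 2 h reaction | replicates = singlicate compound testing | evaluation = % activation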
MsrA act – bovine MsrA enzyme activators, primary screen, biochemical, absorbance, HTS; purified bovine MsrA, absorbance read-out; activation, % at 10.6 µM; hit rate 0.3% among 360,000; AID 602163, 2012; in the data active means activation above about 7.5%;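 further: 0% = vehicle and 100% = reference activator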
A1 inh – caspase 3/7 activation in MEF A1-2A-BIM cells, primary screen, A1 inhibitor project, cell-based, luminescence, HTS. Caspase-Glo 3/7 luminescence, 3 h; percent of clofoctol response, vehicle zero. caspase activation, % (no concentration beside the values). hit rate 0.066% among 330,000. AID 2462, 2010;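 active means over half of replicate activation scores above 10%, or exactly half above 10 with the replicate mean above 10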
MsrA inhibitor – bovine MsrA enzyme inhibitors, primary screen, biochemical, absorbance, HTS; AID 651718, 2012; inhibition, % at 15.5 µM; Methionine sulfoxide reductase A (Bos taurus); purified bovine MsrA, absorbance read-out; hit rate 0.75% among 360,000; in the data active means inhibition above about 4.5%;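 further: 0% = vehicle wells with enzyme and 100% = reference inhibitor wells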
procasp3 activ – activators of human procaspase-3 D3A mutant, primary screen, biochemical, absorbance, PC-3 D3A mutant, single concentration | Caspase-3 (Homo sapiens), P42574 | recombinant procaspase-3 D3A, Ac-DEVD-pNA absorbance 405 nm | activation, % at 8.5 µM | hit rate 0.11% among 330,000 | AID 463141, 2010;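 active means activation above the mean of all tested compounds plus 3 SD, cut at about 21% in these data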;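 further: 0% = DMSO alone and 100% = DMSO wells spiked with extra 5 µM PC-3 D3A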
Target sequence (P42574 whole entry D9A/D28A/D175A): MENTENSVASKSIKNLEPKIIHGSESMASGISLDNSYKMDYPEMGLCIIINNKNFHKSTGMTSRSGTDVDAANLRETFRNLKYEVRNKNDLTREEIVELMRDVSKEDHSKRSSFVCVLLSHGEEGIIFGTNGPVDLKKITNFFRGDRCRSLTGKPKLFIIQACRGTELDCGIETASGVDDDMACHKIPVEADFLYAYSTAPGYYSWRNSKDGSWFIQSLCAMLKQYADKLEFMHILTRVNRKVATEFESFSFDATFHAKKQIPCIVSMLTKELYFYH
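material = Procaspase-3 D3A mutant | probe or stimulus = Ac-DEVD-pNA | compound = single dose, 8.5 µM nominal compound, 0.8% DMSO | timing = 1 h preincubation, 2 h reaction | measured by = 405 nm absorbance of p-nitroaniline, reads at 0 and 120 min | benchmarks = DMSO-only low control, 5 µM PC-3 D3A high control | repeats = singlicate, each compound tested once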
PC3 dual counter – procaspase-3 activators, counter-screen for dual procaspase-3/7 activator project, biochemical, absorbance, PC-3 D3A mutant, human. shares compounds with proCasp7 act. recombinant PC-3 D3A, Ac-DEVD-pNA absorbance 405 nm; aspartates 9, 28, 175 changed to alanine; 100% = enzyme control. activation, % at 8.5 µM. 290 tested, under 10 active. AID 493114, 2011;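 active means mean percent activation across triplicates above a set limit taken from the earlier primary procaspase-3 screen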;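 further: 0% = DMSO wells and 100% = DMSO wells with 5 µM added PC-3 D3A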
PC7 dual conf – activation of procaspase-7 enzyme – biochemical, absorbance, human, dual procaspase-3/-7 activator project, confirmation; 290 tested, under 10 active; recombinant procaspase-7, Ac-DEVD-pNA absorbance 405 nm; D23A/D198A/D206A mutant that cannot self-cleave; shares compounds with proCasp7 act; activation, % at 8.5 µM;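 active means mean activation above a set limit carried over from the earlier primary screen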;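 further: 0% = DMSO only and 100% = DMSO with added 5 µM PC-7 enzyme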
Numbers without * were called inactive.

Results for COc1ccc(OC)c(/C=C/C(=O)Nc2cccc(S(=O)(=O)NC3=NCCCCC3)c2)c1 ?
proCasp7 act: 84.5*; MsrA act: -2.8; A1 inh: 0.1; MsrA inhibitor: 1.5; procasp3 activ: 26.4*; PC3 dual counter: 1.3; PC7 dual conf: -0.5

Results for Cn1c2ccccc2c(=O)c2cc(C#CC3(O)CCCCC3)ccc21 ?
proCasp7 act: 179.9*; MsrA act: -8.7; A1 inh: -0.2; MsrA inhibitor: -1.5; procasp3 activ: 40.9*; PC3 dual counter: -29.8; PC7 dual conf: -35.6

What do the screens show for `CCOc1ccc(N2C(=O)CC(Cc3ccc(Br)cc3)C2=O)cc1` (configuration not stated)?
proCasp7 act: 80.9*; MsrA act: -0.3; A1 inh: 0.1; MsrA inhibitor: -0.4; procasp3 activ: 7.9; PC3 dual counter: 1.8; PC7 dual conf: 2.2

Results for NC(=O)c1nsc(C(=O)N(c2ccccc2)C(C(=O)NCc2ccc(F)cc2)c2ccc(O)cc2)c1N (configuration not stated) ?
proCasp7 act: 157.3*; MsrA act: -1.6; A1 inh: -1.5; MsrA inhibitor: 1.8; procasp3 activ: -76.4; PC3 dual counter: -29.8; PC7 dual conf: -35.9

What do the screens show for `COc1ccccc1NC(=O)Nc1cccc(NC(C)=O)c1`?
proCasp7 act: 74.3*; MsrA act: -2.9; A1 inh: -0.9; MsrA inhibitor: 0.6; procasp3 activ: 2.1; PC3 dual counter: 1.8; PC7 dual conf: 0.3

How did O=C(NCc1ccc(F)cc1)C1CCCN1S(=O)(=O)c1ccccc1C(F)(F)F (configuration not stated) do in these assays?
proCasp7 act: 0.5; MsrA act: -1.5; A1 inh: 0.3; MsrA inhibitor: 0.1; procasp3 activ: -2.8

What do the screens show for `COc1cc(C(=O)NN=C2c3ccccc3-c3ccccc32)cc(OC)c1OC`?
MsrA inhibitor: 0.7

Results for O=C(C[C@@H]1C[C@@H]2c3cc(NC(=O)c4ccc5c(c4)OCO5)ccc3O[C@@H]2[C@@H](CO)O1)NCc1cccnc1 ?
MsrA inhibitor: 1.4

Results for CCOc1cccc(OCCOc2ccc(C(=O)c3ccccc3)cc2)c1 ?
proCasp7 act: 25.9*; MsrA act: -1.4; A1 inh: -0.1; MsrA inhibitor: -0.3; procasp3 activ: 5.7; PC3 dual counter: -0.1; PC7 dual conf: -1.1

Results for Cc1ccccc1Cn1ccc(NC(=O)c2cc3nc(-c4ccco4)cc(C(F)(F)F)n3n2)n1 ?
proCasp7 act: 48.0*; MsrA act: 1.8; A1 inh: 0.2; MsrA inhibitor: -0.7; procasp3 activ: 9.9; PC3 dual counter: -31.4; PC7 dual conf: -36.4

How did Cc1cc(C)nc(N/N=C/c2ccccc2)n1 do in these assays?
proCasp7 act: -3.5; MsrA act: -5.2; A1 inh: -1.2; procasp3 activ: -7.8

Results for Cc1ccc(C2=NS(=O)(=O)N(C)C(C(=O)NCc3cccs3)=C2)cc1 ?
proCasp7 act: 7.7; MsrA act: -3.0; A1 inh: 0.0; MsrA inhibitor: 3.5; procasp3 activ: 5.6

What do the screens show for `CC(C)(C)S(=O)N1C[C@@H]2CC(=O)C(CCO)=C2[C@H]1CCO` (some centres not stated)?
MsrA inhibitor: 0.9

Results for CCCCc1cc(=O)oc2cc(C)cc(OCC(=O)N3CCC(C(=O)O)(c4ccccc4)CC3)c12 ?
proCasp7 act: 4.0; MsrA act: -5.3; A1 inh: 0.4; MsrA inhibitor: 0.5; procasp3 activ: 9.0

Results for CN(C)c1nc(-c2cccs2)cc(C(F)(F)F)c1C#N ?
proCasp7 act: 39.0*; MsrA act: 1.6; A1 inh: -0.6; MsrA inhibitor: -0.3; procasp3 activ: -7.2; PC3 dual counter: -31.5; PC7 dual conf: -35.8

What do the screens show for `O=C(O)c1nn(CCOc2ccc(Br)cc2)c(=O)c2ccccc12`?
proCasp7 act: 0.1; MsrA act: 0.0; A1 inh: -0.5; MsrA inhibitor: -0.2; procasp3 activ: 14.1

Results for Cc1[nH]nc2c1C(c1c[nH]c3ccccc13)C(C#N)=C(N)O2 (configuration not stated) ?
proCasp7 act: 29.4*; MsrA act: -1.9; A1 inh: -1.1; MsrA inhibitor: 0.7; procasp3 activ: 18.5; PC3 dual counter: 20.9; PC7 dual conf: 13.8

What do the screens show for `CC(C)=CCN1C(=O)[C@]2(OCCC=C[C@H]2C)c2c(Br)cccc21`?
MsrA inhibitor: -1.8

How did Cc1ccc(-c2cccc(=O)o2)cc1 do in these assays?
MsrA inhibitor: 1.9

Results for O=S1(=O)N[C@H](Cc2ccccc2)COc2cccc(F)c21 ?
MsrA inhibitor: 2.6

How did NS(=O)(=O)c1ccc(N2N=C(c3ccccc3)CC2c2ccccc2Br)cc1 (configuration not stated) do in these assays?
proCasp7 act: 68.1*; MsrA act: -2.5; MsrA inhibitor: 2.6; procasp3 activ: 26.1*; PC3 dual counter: -28.3; PC7 dual conf: -34.9

How did CC(C)c1ccc(N=Cc2c(O)c3ccccc3oc2=O)cc1 do in these assays?
proCasp7 act: 29.8*; MsrA act: -9.1; A1 inh: 0.4; MsrA inhibitor: 0.1; procasp3 activ: 21.8*; PC3 dual counter: -28.7; PC7 dual conf: -34.1

Results for O=c1c(-c2nc3ccccc3s2)cccn1Cc1ccccc1 ?
proCasp7 act: 56.0*; MsrA act: -1.5; A1 inh: 0.2; MsrA inhibitor: 0.2; procasp3 activ: 6.4; PC3 dual counter: -29.2; PC7 dual conf: -35.1

How did CCn1nc(NC(=O)c2ccccc2)c2cc3cccc(C)c3nc21 do in these assays?
proCasp7 act: 49.8*; MsrA act: -0.6; A1 inh: -0.1; MsrA inhibitor: -1.3; procasp3 activ: 53.4*; PC3 dual counter: -29.1; PC7 dual conf: -35.3
